Screening data from PubChem BioAssay.
A selection: hits, their analogues and other compounds. The true share with any hit is near 4.4%.
HTR2A ag: mouse HTR2A agonism via beta-arrestin recruitment. CHO-K1 mHTR2A beta-arrestin complementation, luminescence; percent of 30 µM serotonin response. AID 624169. P35363. 360,000 tested, 0.66% active. activation, % at 7.6 µM;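 active = activation above a run cutoff, the mean activation of all tested compounds plus 3 SD, cut at about 14% in these data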;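 also: 0% = plate median of compound wells and 100% = 30 µM serotonin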
TbMetRS inhib: Trypanosoma brucei MetRS inhibition; purified T. brucei MetRS, ATP depletion, Kinase-Glo luminescence; inhibition, % at 11.9 µM; 360,000 tested, 0.4% active; AID 624268;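 active = inhibition above a per-plate cutoff of the control wells' mean inhibition plus 3 SD, cut at about 5.5% in these data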;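 also: 0% = DMSO wells median and 100% = median of wells with control inhibitor compound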
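technique = Kinase-Glo luminescence, ATP depletion format | system = purified MetRS (methionyl-tRNA synthetase) enzyme from Trypanosoma brucei | timing = 15 min preincubation, 2 h reaction, all 25 °C | evaluation = percent inhibition versus plate control medians | dosing = single dose, 11.9 µM final nominal, 0.9% final DMSO | also added = substrates ATP, L-methionine and bulk Escherichia coli tRNA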
AI-2 QS mod: Vibrio harveyi AI-2 quorum sensing modulation; 300,000 tested, 0.4% active; Vibrio harveyi JMH597 AI-2 luminescence/OD600 ratio, 9 h; stronger effect = lower value; strain lacks LuxN and CqsS sensors; 0 = neutral-control median; activity change, % at 7.5 µM; in the data active = activity change below about -75%, passing the limit was not always enough;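 also: luminescence divided by OD600 gain over 9 h not by final OD600 alone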
MsrA inhibitor: inhibitors of bovine MsrA. purified bovine MsrA, absorbance read-out. inhibition, % at 15.5 µM. 360,000 tested, 0.75% active; in the data active = inhibition above about 4.5%;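 also: 0% = vehicle wells with enzyme and 100% = reference inhibitor wells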
bovine MsrA act: activators of bovine methionine sulfoxide reductase A; purified bovine MsrA, absorbance read-out; activation, % at 10.6 µM; 360,000 tested, 0.3% active; in the data active = activation above about 7.5%;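 also: 0% = vehicle and 100% = reference activator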
AHR act: activates the human aryl hydrocarbon receptor; P35869; AHR-responsive luciferase reporter cells, luminescence; activation, % at 5 µM; 320,000 tested, 2.5% active; AID 2796; in the data active = activation above about 47%;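 also: 0% = vehicle wells and 100% = reference agonist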
Target sequence (P35869 whole entry, looked up): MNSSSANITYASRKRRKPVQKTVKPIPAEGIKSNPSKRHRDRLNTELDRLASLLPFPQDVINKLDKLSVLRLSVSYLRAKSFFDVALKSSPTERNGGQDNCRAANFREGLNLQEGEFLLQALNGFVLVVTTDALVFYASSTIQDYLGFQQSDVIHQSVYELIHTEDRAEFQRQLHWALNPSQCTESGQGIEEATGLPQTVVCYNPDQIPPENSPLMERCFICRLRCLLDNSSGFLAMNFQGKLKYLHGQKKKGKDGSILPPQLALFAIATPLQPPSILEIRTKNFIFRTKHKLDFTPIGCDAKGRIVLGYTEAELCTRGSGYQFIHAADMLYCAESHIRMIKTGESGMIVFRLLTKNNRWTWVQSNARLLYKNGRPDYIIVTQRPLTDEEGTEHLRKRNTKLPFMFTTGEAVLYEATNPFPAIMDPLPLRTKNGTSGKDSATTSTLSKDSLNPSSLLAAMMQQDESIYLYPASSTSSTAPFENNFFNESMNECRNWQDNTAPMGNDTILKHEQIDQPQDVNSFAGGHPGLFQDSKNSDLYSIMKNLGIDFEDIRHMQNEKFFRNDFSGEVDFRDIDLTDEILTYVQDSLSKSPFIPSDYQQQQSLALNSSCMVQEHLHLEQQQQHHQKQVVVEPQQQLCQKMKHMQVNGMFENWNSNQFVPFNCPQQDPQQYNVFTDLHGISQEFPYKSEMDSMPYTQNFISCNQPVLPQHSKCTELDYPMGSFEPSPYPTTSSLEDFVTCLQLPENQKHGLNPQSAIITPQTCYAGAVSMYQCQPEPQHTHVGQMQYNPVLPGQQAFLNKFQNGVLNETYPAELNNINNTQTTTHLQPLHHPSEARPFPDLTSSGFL
Tb MetRS conf: confirmation of Trypanosoma brucei MetRS inhibitors. 1,400 tested, 93% active. inhibition, % at 11.9 µM. T. brucei MetRS enzyme, luminescence (ATP depletion). shares compounds with TbMetRS inhib. AID 624412; in the data active = inhibition above about 7%
Jurkat tox: counter-screen for T. brucei MetRS inhibitors: Jurkat cell cytotoxicity | shares compounds with TbMetRS inhib | Jurkat cells viability, ATP luminescence | inhibition, % at 8.3 µM | 1,400 tested, 12% active; in the data active = inhibition above about 15%;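 also: 0% = vehicle and 100% = reference inhibitor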
Tb MetRS inh FP: orthogonal test for Trypanosoma brucei MetRS inhibitors. AID 651607. 1,400 tested, 44% active. inhibition, % at 11.9 µM. purified T. brucei MetRS, fluorescence polarization. shares compounds with TbMetRS inhib; in the data active = inhibition above about 17%;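 also: 0% = vehicle wells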
Numbers without * were called inactive.

What do the screens show for `O=C(C[C@H]1C(=O)N(Cc2ccccc2)C[C@@H]1Cc1ccccc1)Nc1ccc(Br)cc1`?
HTR2A ag: -6; TbMetRS inhib: 10*; MsrA inhibitor: 1; bovine MsrA act: -5; Tb MetRS conf: 30*; Jurkat tox: 7; Tb MetRS inh FP: 8

How did CCN(C(=O)CSc1nnc(Nc2ccccc2)s1)C1CCS(=O)(=O)C1 (centres undefined) do in these assays?
HTR2A ag: -4; TbMetRS inhib: 7.4*; AI-2 QS mod: 16; MsrA inhibitor: 1; bovine MsrA act: 1; AHR act: 4; Tb MetRS conf: 16*; Jurkat tox: -7; Tb MetRS inh FP: 4

How did Brc1ccc2[nH]c3c(NCc4ccccn4)ncnc3c2c1 do in these assays?
HTR2A ag: -5; TbMetRS inhib: 83*; AI-2 QS mod: 1; MsrA inhibitor: 0; bovine MsrA act: -2; AHR act: 78*; Tb MetRS conf: 88*; Jurkat tox: 3; Tb MetRS inh FP: 79*

How did Cc1cccc(NS(=O)(=O)c2c(C)[nH]c(C)c2C(=O)N2CCCC2)c1 do in these assays?
HTR2A ag: 5; TbMetRS inhib: 26*; AI-2 QS mod: 9; MsrA inhibitor: 1; bovine MsrA act: -4; AHR act: -3; Tb MetRS conf: 55*; Jurkat tox: -8; Tb MetRS inh FP: 20*

How did CC(=O)Cn1cnc2c(cnn2-c2ccc(F)cc2)c1=O do in these assays?
HTR2A ag: -3; TbMetRS inhib: 0; MsrA inhibitor: 0; bovine MsrA act: -3

Results for CCCCCN(C(=O)CCC(=O)OC(C)C(=O)Nc1cccc(C#N)c1)c1c(N)n(CCCC)c(=O)[nH]c1=O (centres undefined) ?
HTR2A ag: -7; TbMetRS inhib: 0; AI-2 QS mod: 8; MsrA inhibitor: 0; bovine MsrA act: -1; AHR act: 2

What do the screens show for `COc1cc(/C=N/NC(=O)C(Cc2c[nH]c3ccccc23)NC(=O)OCC(C)C)cc([N+](=O)[O-])c1O` (centres undefined)?
HTR2A ag: 0; TbMetRS inhib: 1; AI-2 QS mod: 14; MsrA inhibitor: 4; bovine MsrA act: -4; AHR act: 3

How did Cc1ccc2[nH]c(=O)c(CN(CC3CCCO3)C(=S)NCc3ccco3)cc2c1 (centres undefined) do in these assays?
HTR2A ag: -2; TbMetRS inhib: 12*; AI-2 QS mod: 71; MsrA inhibitor: 0; bovine MsrA act: -2; AHR act: 11; Tb MetRS conf: 23*; Jurkat tox: 3; Tb MetRS inh FP: 12

Results for CCCN(CC(=O)Nc1ccc(F)c(F)c1F)C(=O)Cc1ccc(S(=O)(=O)N2CCOCC2)s1 ?
HTR2A ag: 7; TbMetRS inhib: 0; MsrA inhibitor: 0; bovine MsrA act: -4; AHR act: -1

How did N#CC1=C(N)Oc2cc(N)ccc2C1c1cccc(Br)c1 (centres undefined) do in these assays?
HTR2A ag: 10; TbMetRS inhib: 34*; AI-2 QS mod: -3; MsrA inhibitor: 0; bovine MsrA act: -2; Tb MetRS conf: 2; Jurkat tox: 75*; Tb MetRS inh FP: 10

Results for O=C(CCCn1c(=S)[nH]c2cc3c(cc2c1=O)OCO3)N1CCN(c2ccc(Cl)cc2)CC1 ?
HTR2A ag: -1; TbMetRS inhib: 8.3*; AI-2 QS mod: 10; MsrA inhibitor: 2; bovine MsrA act: 0; AHR act: 2; Tb MetRS conf: 70*; Jurkat tox: 2; Tb MetRS inh FP: 35*

What do the screens show for `Cc1[nH]n(-c2ccccc2)c(=O)c1C(c1ccc(O)c([N+](=O)[O-])c1)c1c(C)[nH]n(-c2ccccc2)c1=O`?
HTR2A ag: -1; TbMetRS inhib: 13*; AI-2 QS mod: 55; MsrA inhibitor: 1; bovine MsrA act: -4; AHR act: 18; Tb MetRS conf: 1; Jurkat tox: 1; Tb MetRS inh FP: 2

How did CCCCCCCCN1C(=O)[C@@H](CC(=O)N2CCOCC2)C[C@@]2(C(=O)OC)C1=C[C@H](C(C)(C)C)O[C@@H]2C do in these assays?
MsrA inhibitor: 0
